Results taken from ChEMBL document CHEMBL5724801, “EUbOPEN Chemogenomics Library - Multiplex” (2024).
Values joined by “and” are separate entries in the source; they are usually repeats but may differ in a detail not shown here. Equal entries are not always repeated.

Assays:
U2OS = assay: Multiplex assay against U2OS; format: toxicity, cell-based; conditions: human
In short: (§1)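 Live cells were stained at seeding with Hoechst33342, BioTracker Green Microtubule Cytoskeleton Dye, MitoTracker Red and Annexin V Alexa Fluor 680. Following compound addition, they were imaged on a CQ1 microscope at 37°C and 5% CO2 and gated by CellPathfinder machine learning into Hoechst high-intensity objects or normal cells, with normal cells split into healthy, pyknosed or fragmented nuclei and pyknosed cells into mitotic or apoptotic. Tubulin, mitochondrial-mass and membrane-permeability phenotypes are per cents of healthy-nucleus cells.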

Fibroblast = assay: Multiplex assay against human fibroblast; format: toxicity, cell-based; in short: as §1
[1] = 12 h, 1 µM, compound concentration 1 uM
[2] = 12 h, 10 µM, compound concentration 10 uM
[3] = 24 h, 1 µM, compound concentration 1 uM
[4] = 24 h, 10 µM, compound concentration 10 uM
[5] = 48 h, 1 µM, compound concentration 1 uM
[6] = 48 h, 10 µM, compound concentration 10 uM

C=CCN1C[C@H](C(=O)N(CCCN(C)C)C(=O)NCC)C[C@@H]2c3cccc4[nH]cc(c34)C[C@H]21 [CABERGOLINE]
Population Apoptotic (%) (U2OS; [1]): 86% and 57% | Population Fragmented Nuclei (%) (U2OS; [1]): 13% and 9% | Population Healthy Nuclei (%) (U2OS; [1]): 72% and 84% | Population Hoechst High Intensity Objects (%) (U2OS; [1]): 2% and 3% | Population Membrane Permeable-Phenotype (%) (U2OS; [1]): 3% and 8% | Population Mitochondria Different-Phenotype (%) (U2OS; [1]): 1% and 4% | Population Normal (%) (U2OS; [1]): 97% and 96% | Population Pyknosed Nuclei (%) (U2OS; [1]): 13% and 5% | Population Tubulin-Different-Phenotype (%) (U2OS; [1]): 1% and 5% | Total Cell Count (U2OS; [1]): 228 and 129 | Population Apoptotic (%) (U2OS; [2]): 69% and 64% | Population Fragmented Nuclei (%) (U2OS; [2]): 35% and 17% | Population Healthy Nuclei (%) (U2OS; [2]): 52% and 70% | Population Hoechst High Intensity Objects (%) (U2OS; [2]): 3% and 2% | Population Membrane Permeable-Phenotype (%) (U2OS; [2]): 15% and 13% | Population Mitochondria Different-Phenotype (%) (U2OS; [2]): 9% and 21% | Population Mitotic Cells (%) (U2OS; [2]): 30% and 35% | Population Normal (%) (U2OS; [2]): 96% and 97% | Population Pyknosed Nuclei (%) (U2OS; [2]): 11% and 12% | Population Tubulin-Different-Phenotype (%) (U2OS; [2]): 11% and 9% | Total Cell Count (U2OS; [2]): 228 and 143 | Population Apoptotic (%) (U2OS; [3]): 82% and 64% | Population Fragmented Nuclei (%) (U2OS; [3]): 15% and 7% | Population Healthy Nuclei (%) (U2OS; [3]): 74% and 83% | Population Hoechst High Intensity Objects (%) (U2OS; [3]): 3% and 1% | Population Membrane Permeable-Phenotype (%) (U2OS; [3]): 1% and 9% | Population Mitochondria Different-Phenotype (%) (U2OS; [3]): 1% and 4% | Population Mitotic Cells (%) (U2OS; [3]): 17% and 35% | Population Normal (%) (U2OS; [3]): 96% and 98% | Population Pyknosed Nuclei (%) (U2OS; [3]): 10% and 8% | Population Tubulin-Different-Phenotype (%) (U2OS; [3]): 0% and 6% | Total Cell Count (U2OS; [3]): 295 and 162 | Population Apoptotic (%) (U2OS; [4]): 65% and 88% | Population Fragmented Nuclei (%) (U2OS; [4]): 33% and 14% | Population Healthy Nuclei (%) (U2OS; [4]): 54% and 75% | Population Hoechst High Intensity Objects (%) (U2OS; [4]): 3% and 2% | Population Membrane Permeable-Phenotype (%) (U2OS; [4]): 10% and 13% | Population Mitochondria Different-Phenotype (%) (U2OS; [4]): 5% and 12% | Population Normal (%) (U2OS; [4]): 96% and 97% | Population Pyknosed Nuclei (%) (U2OS; [4]): 11% and 10% | Population Tubulin-Different-Phenotype (%) (U2OS; [4]): 4% and 10% | Total Cell Count (U2OS; [4]): 228 and 165 | Population Apoptotic (%) (U2OS; [5]): 88% and 93% | Population Fragmented Nuclei (%) (U2OS; [5]): 13% | Population Healthy Nuclei (%) (U2OS; [5]): 77% and 73% | Population Hoechst High Intensity Objects (%) (U2OS; [5]): 2% and 3% | Population Membrane Permeable-Phenotype (%) (U2OS; [5]): 5% and 4% | Population Mitochondria Different-Phenotype (%) (U2OS; [5]): 1% and 4% | Population Mitotic Cells (%) (U2OS; [5]): 11% and 6% | Population Normal (%) (U2OS; [5]): 97% and 96% | Population Pyknosed Nuclei (%) (U2OS; [5]): 8% and 13% | Population Tubulin-Different-Phenotype (%) (U2OS; [5]): 3% | Total Cell Count (U2OS; [5]): 405 and 221 | Population Apoptotic (%) (U2OS; [6]): 86% and 87% | Population Fragmented Nuclei (%) (U2OS; [6]): 30% and 13% | Population Healthy Nuclei (%) (U2OS; [6]): 57% and 66% | Population Hoechst High Intensity Objects (%) (U2OS; [6]): 3% and 4% | Population Membrane Permeable-Phenotype (%) (U2OS; [6]): 7% and 9% | Population Mitochondria Different-Phenotype (%) (U2OS; [6]): 1% and 9% | Population Mitotic Cells (%) (U2OS; [6]): 13% and 12% | Population Normal (%) (U2OS; [6]): 96% and 95% | Population Pyknosed Nuclei (%) (U2OS; [6]): 12% and 20% | Population Tubulin-Different-Phenotype (%) (U2OS; [6]): 3% and 5% | Total Cell Count (U2OS; [6]): 303 and 206 | Population Apoptotic (%) (Fibroblast; [1]): 69% and 35% | Population Fragmented Nuclei (%) (Fibroblast; [1]): 13% and 20% | Population Healthy Nuclei (%) (Fibroblast; [1]): 78% and 46% | Population Hoechst High Intensity Objects (%) (Fibroblast; [1]): 6% | Population Membrane Permeable-Phenotype (%) (Fibroblast; [1]): 0% and 4% | Population Mitochondria Different-Phenotype (%) (Fibroblast; [1]): 2% and 1% | Population Mitotic Cells (%) (Fibroblast; [1]): 30% and 64% | Population Normal (%) (Fibroblast; [1]): 93% | Population Tubulin-Different-Phenotype (%) (Fibroblast; [1]): 26% and 25% | Total Cell Count (Fibroblast; [1]): 186 and 144 | Population Apoptotic (%) (Fibroblast; [2]): 50% and 35% | Population Fragmented Nuclei (%) (Fibroblast; [2]): 25% and 44% | Population Healthy Nuclei (%) (Fibroblast; [2]): 64% and 39% | Population Hoechst High Intensity Objects (%) (Fibroblast; [2]): 3% and 5% | Population Membrane Permeable-Phenotype (%) (Fibroblast; [2]): 0% and 6% | Population Mitochondria Different-Phenotype (%) (Fibroblast; [2]): 11% and 10% | Population Mitotic Cells (%) (Fibroblast; [2]): 50% and 64% | Population Normal (%) (Fibroblast; [2]): 96% and 94% | Population Pyknosed Nuclei (%) (Fibroblast; [2]): 10% and 16% | Population Tubulin-Different-Phenotype (%) (Fibroblast; [2]): 46% and 53% | Total Cell Count (Fibroblast; [2]): 248 and 178 | Population Apoptotic (%) (Fibroblast; [3]): 68% and 44% | Population Fragmented Nuclei (%) (Fibroblast; [3]): 15% and 24% | Population Healthy Nuclei (%) (Fibroblast; [3]): 74% and 46% | Population Hoechst High Intensity Objects (%) (Fibroblast; [3]): 4% and 6% | Population Membrane Permeable-Phenotype (%) (Fibroblast; [3]): 1% and 3% | Population Mitochondria Different-Phenotype (%) (Fibroblast; [3]): 3% | Population Mitotic Cells (%) (Fibroblast; [3]): 31% and 55% | Population Normal (%) (Fibroblast; [3]): 95% and 93% | Population Pyknosed Nuclei (%) (Fibroblast; [3]): 10% and 29% | Population Tubulin-Different-Phenotype (%) (Fibroblast; [3]): 33% and 39% | Total Cell Count (Fibroblast; [3]): 198 and 132 | Population Apoptotic (%) (Fibroblast; [4]): 73% and 43%
